This is a sample that favours compounds with a hit; in the whole collection about 3.1% have one here.
KCNK3 inh: human KCNK3 channel inhibition, primary screen; CHO-KCNK3 thallium flux, FluxOR fluorescence; stronger effect = lower value; B-score at 10 µM; 340,000 compounds, 0.84% hits; AID 602410;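 active = B-score under library mean minus 4 SD, starting fluorescence ratio at most library mean plus 5 SD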;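 note: more negative B-score means stronger inhibition of thallium flux through KCNK3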
Target sequence (O14649 whole entry, looked up): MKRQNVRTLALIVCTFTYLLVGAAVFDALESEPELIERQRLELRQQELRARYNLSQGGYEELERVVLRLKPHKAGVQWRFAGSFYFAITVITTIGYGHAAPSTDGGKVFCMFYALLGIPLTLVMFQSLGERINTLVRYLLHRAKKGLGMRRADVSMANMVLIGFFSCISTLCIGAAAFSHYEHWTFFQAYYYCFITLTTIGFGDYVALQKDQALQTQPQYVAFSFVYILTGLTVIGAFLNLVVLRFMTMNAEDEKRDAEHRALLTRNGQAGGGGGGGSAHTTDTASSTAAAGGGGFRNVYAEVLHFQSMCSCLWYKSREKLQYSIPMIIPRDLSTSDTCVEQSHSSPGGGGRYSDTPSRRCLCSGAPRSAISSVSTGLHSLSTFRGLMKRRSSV
KCNK9 inh: blocks the human KCNK9 two-pore domain potassium channel; HEK293 KCNK9, FluxOR thallium flux fluorescence; stronger effect = lower value; B-score at 10 µM; 310,000 compounds, 1.2% hits; AID 488922;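 active = ratio B-score over 3 SD below the library mean, with starting fluorescence within 5 SD of its mean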;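 note: negative B-score means less thallium flux so channel inhibition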
hERG rescue: hERG (human) protection from proarrhythmic block | Q12809 | CHO-hERG, FluxOR thallium flux, dofetilide IC70 present | activation (rescue from dofetilide block), less the hit threshold, % at 10 µM | 310,000 compounds, 0.51% hits | AID 1511;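 active = activation above the mean of controls blocked by dofetilide plus 5 SD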;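 note: thallium influx through hERG after potassium depolarization seen as dye fluorescence rise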
KCNQ1 pot: potentiates or activates the human KCNQ1 potassium channel | P51787 | CHO-K1 KCNQ1, thallium flux FluxOR fluorescence; stronger effect = higher value | B-score at 10 µM | 310,000 compounds, 0.35% hits | AID 2648;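 active = fluorescence ratio B-score, a plate-corrected score, at least three library SD, with initial intensity B-score within 5 SD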
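Material: CHO-K1 cells stably expressing KCNQ1. Medium: assay buffer for compound exposure, DMSO matched across wells. Reagent: K+/Tl+ depolarizing stimulus. Compound dosing: single-concentration screen. Times: 37 °C overnight plating, 90-min dark dye load, 20-min compound pretreatment. Technique: FluxOR Tl+ flux fluorescence.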
KCNQ1 block: inhibitors of human KCNQ1 potassium channel | B-score at 10 µM | CHO-K1 KCNQ1, FluxOR thallium flux fluorescence; stronger effect = higher value | P51787 | 310,000 compounds, 1.3% hits | AID 2642;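 active = compounds whose thallium flux B-score, printed positive for inhibition, exceeds three library SD while starting fluorescence stays within three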;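 note: channel opened by potassium depolarization with thallium stimulus after 20 min compound exposure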
KCNQ1 block val: confirmation of human KCNQ1 potassium channel inhibitors; shares compounds with KCNQ1 block; KCNQ1 cell line, FluxOR thallium flux fluorescence; inhibition, % at 10 µM; 1,600 compounds, 93% hits;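 active = primary screen active, with duplicate mean exceeding buffer control mean plus 3 SD of buffer wells, cut at about 28% in these data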;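 note: 0% = buffer control ratio and 100% = XE991 inhibitor control ratio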
CHO KCNQ1 ctr: KCNQ1 inhibitor counter-screen hit in parental CHO cells; shares compounds with KCNQ1 block; parental CHO-K1, FluxOR thallium flux fluorescence ratio; stronger effect = lower value; zero means no signal rise above baseline; fluorescence ratio (Tl flux) at 10 µM; 1,600 compounds, 21% hits;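 active = mean of duplicate thallium-flux fluorescence ratios in parental host cells more than 5 SD below the buffer control mean, cut at about 0.38 in these data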;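 note: ratio is peak minus minimum fluorescence divided by baseline fluorescence; actives read low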
KCNQ1 ephys val: human KCNQ1 inhibition validated by electrophysiology; shares compounds with KCNQ1 block; KCNQ1-CHO cells, automated patch clamp current; calls only at 10 µM; 490 compounds, 20% hits; AID 624120;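 active = KCNQ1 current drop exceeding 3 SD of negative control wells, seen in both duplicate runs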;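 note: steady state current during a 2 s step from -80 to +40 mV; negative values mean current inhibition and positive values mean potentiation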
KCNQ2 inh: KCNQ1 inhibitor that also blocks rat KCNQ2 channel; 1,600 compounds, 71% hits; shares compounds with KCNQ1 block; AID 651746; inhibition, % at 10 µM; KCNQ2 cells, FluxOR thallium flux fluorescence;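 active = mean percent inhibition of the KCNQ2 thallium signal more than 5 SD above the buffer-only control wells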;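 note: KCNQ2 expressed in CHO cells; 0% = buffer control wells and 100% = XE-991 inhibitor control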
KCNQ1-KCNE1 inh: KCNQ1 inhibitor that also blocks human KCNQ1/KCNE1 channel; shares compounds with KCNQ1 block; KCNQ1/KCNE1 cells, FluxOR thallium flux fluorescence; inhibition, % at 10 µM; 1,600 compounds, 77% hits; AID 652147;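 active = mean percent inhibition of duplicate wells above the buffer-only control mean plus 3 SD of those controls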;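 note: 0% = buffer only wells and 100% = XE-991 inhibitor control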
KCNK9 inh conf: confirmation of human KCNK9 potassium channel inhibitors; shares compounds with KCNK9 inh; HEK293 KCNK9 cells, FluxOR thallium flux fluorescence; inhibition, % at 10 µM; 4,900 compounds, 43% hits; AID 492992;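 active = thallium signal inhibited by more than 5 SD of the compound-free buffer control wells, on both duplicate plates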;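 note: 0% = assay buffer control wells without compound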
Kir2-1 spec: mouse Kir2.1 off-target activity of KCNK9 modulators; Kir2.1 cells, FluxOR thallium flux fluorescence; inhibition, % at 10 µM; 4,900 compounds, 4% hits; shares compounds with KCNK9 inh;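 active = thallium signal drop more than 5 SD beyond the mean of the no-compound control wells, seen in both duplicate plates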;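 note: signal is fluorescence rise after thallium addition divided by baseline fluorescence; plate controls were assay buffer only for no effect and full block by chlorpromazine control for full effect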
Target sequence (P35561 whole entry, looked up): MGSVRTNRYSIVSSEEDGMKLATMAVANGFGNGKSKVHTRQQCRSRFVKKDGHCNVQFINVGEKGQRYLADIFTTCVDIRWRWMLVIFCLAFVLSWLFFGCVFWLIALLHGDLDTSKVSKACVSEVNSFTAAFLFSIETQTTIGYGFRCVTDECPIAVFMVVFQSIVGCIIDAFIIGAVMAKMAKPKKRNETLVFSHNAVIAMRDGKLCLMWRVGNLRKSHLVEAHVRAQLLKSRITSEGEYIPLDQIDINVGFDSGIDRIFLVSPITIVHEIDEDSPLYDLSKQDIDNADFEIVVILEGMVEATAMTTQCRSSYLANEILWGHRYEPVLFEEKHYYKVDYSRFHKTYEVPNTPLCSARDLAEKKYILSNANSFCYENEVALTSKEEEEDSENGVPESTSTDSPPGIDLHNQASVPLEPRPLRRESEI
KCNK9 uninduced: non-induced cell nonspecific activity of KCNK9 modulators; non-induced KCNK9-HEK293, FluxOR thallium flux; shares compounds with KCNK9 inh; inhibition, % at 10 µM; AID 492997; 4,900 compounds, 40% hits;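 active = thallium signal drop beyond 5 SD of the untreated control mean, on both duplicate plates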;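 note: plate controls were buffer only IC0 wells for no effect and SID17386958 at its maximal inhibitory level for full effect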
KCNK3 confirm: confirmation of human KCNK3 two-pore domain potassium channel inhibitors; shares compounds with KCNK3 inh; CHO-KCNK3 thallium flux, FluxOR fluorescence; 0% buffer, 100% carvedilol maximal block; ratio percent of control, % at 10 µM; 2,400 compounds, 99% hits; AID 651638;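 active = ratio percent of control, averaged over triplicates, above buffer control mean plus 5 SD, cut at about 64% in these data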;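 note: ratio is the fluorescence rise from min to max over baseline after thallium stimulus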
KCNK3 uninduced: counter-screen for KCNK3 inhibitors: effect in non-induced cells. shares compounds with KCNK3 inh. non-induced KCNK3 parental cells, FluxOR thallium flux; stronger effect = lower value. thallium flux ratio (lower = more inhibition) at 10 µM. 2,400 compounds, 40% hits. AID 651747;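 active = thallium flux ratio, averaged over three wells, more than 5 SD below the buffer control mean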;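 note: host cells are CHO cells without KCNK3 induction; ratio is peak minus trough fluorescence over baseline then normalized to buffer controls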
* hit, by the source's call; i = inactive; . = not tested or not shown; + = active, no number.

SMILES | KCNK3 inh | KCNK9 inh | hERG rescue | KCNQ1 pot | KCNQ1 block | KCNQ1 block val | CHO KCNQ1 ctr | KCNQ2 inh | KCNQ1-KCNE1 inh | KCNK3 confirm | KCNK3 uninduced | others
Cc1cccc(N2CCN(C(=O)CCC(=O)N3CC(C)Oc4ccc(C)cc43)CC2C)c1 (centres undefined) | i | i | -13.0 | i | i | . | . | . | . | . | . | KCNK9 inh conf=i;Kir2-1 spec=i;KCNK9 uninduced=i
CCOC(=O)C1=C(C)NC(=O)NC1c1c(C)nn(-c2ccccc2)c1Cl (centres undefined) | i | i | -7.4 | i | i | . | . | . | . | . | .
COc1ccc(-c2noc(CCC(=O)N3CCN(c4ccccc4F)CC3)n2)cc1 | i | . | . | . | . | . | . | . | . | . | .
CC(C)c1ccc2c(c1)C1(NN=C(c3ccccc3)S1)C(=O)N2 (centres undefined) | -11.7* | i | -22.3 | i | 18* | 68.0* | 0.354* | 78.3%* | 42.5%* | 137.7* | 0.0953*
c1csc(CNc2nc(-c3cccs3)nc3ccccc23)c1 | -10.6* | i | -14.2 | i | 6* | 112.0* | 0.381 | 123.0%* | 168.5%* | 108.0* | i | KCNQ1 ephys val=i
CC(=O)Nc1ccc(Nc2cc(C(C)C)nc3c(-c4ccccc4)c(C)nn23)cc1 | -11.9* | i | -12.7 | i | 7* | 117.5* | 0.377* | 77.0%* | 133.5%* | 123.0* | i
CCS(=O)(=O)c1ncc(Cl)c(C(=O)Nc2ccc(S(=O)(=O)N3CCC(C)CC3)cc2)n1 | -8.81* | -7.02* | -24.9 | i | 6* | 0.0 | 0.431 | i | 69.5%* | 124.0* | 0.118*
Cc1cc(OCC(=O)Nc2ccccc2N2CCCC2)ccc1C(C)C | -9* | i | -12.9 | i | 9* | 72.5* | 0.511 | 82.3%* | 99.5%* | 111.7* | i
Cc1cccc(C)c1OCC(O)Cn1c2ccccc2c2ccccc21 (centres undefined) | -10.9* | i | -16.4 | i | 11* | 0.0 | 0.457 | 74.7%* | i | 116.3* | i
CN(C)S(=O)(=O)c1cccc(COC(=O)c2ccc(Cl)cc2O)c1 | -9.51* | -8.31* | -24.5 | i | 7* | 121.0* | 0.433 | 96.3%* | 117.0%* | 130.7* | i | KCNQ1 ephys val=i;KCNK9 inh conf=49.5%*;Kir2-1 spec=i;KCNK9 uninduced=26.5%*
Cc1cc(C)cc(OCC(O)CN2CCC(CN3C(=O)c4cccc5cccc(c45)C3=O)CC2)c1 (centres undefined) | -9.54* | i | -36.2 | i | 9* | 128.5* | 0.384 | 99.0%* | 138.5%* | 110.7* | i | KCNQ1 ephys val=i;KCNK9 inh conf=i;Kir2-1 spec=i;KCNK9 uninduced=i
CCOc1ccc(NC(=O)Nc2ccon2)cc1 | i | i | -1.9 | i | i | . | . | . | . | . | .
O=C(NCCSCc1ccco1)Nc1cc(Cl)cc(Cl)c1 | -13.2* | -8.24* | -18.8 | i | 8* | 134.5* | 0.425 | i | 91.0%* | 100.3* | i | KCNQ1 ephys val=i;KCNK9 inh conf=67.5%*;Kir2-1 spec=i;KCNK9 uninduced=31.5%*
CCOC(=O)Nc1nc(-c2ccccc2)c(C(=O)c2ccc(Cl)cc2)s1 | -8.74* | -14.6* | -11.6 | i | 7* | 97.5* | 0.362* | 94.0%* | 171.0%* | 124.7* | 0.159* | KCNK9 inh conf=39.5%*;Kir2-1 spec=i;KCNK9 uninduced=42.0%*
Cc1cc(F)ccc1S(=O)(=O)Nc1ccccc1C(=O)N1CCCC1 | i | . | . | . | . | . | . | . | . | . | .
CC(C)NC(=O)c1sc(=S)n2c1[nH]c(=O)c1ccc(C(=O)NCCc3ccc(Cl)cc3)cc12 | -18.3* | i | -9.9 | i | 16* | 102.5* | 0.347* | 80.7%* | 174.0%* | 93.3* | i
COC(=O)c1cc(C(=O)NNC(=O)c2ccc3c(c2)OCO3)cc([N+](=O)[O-])c1 | i | . | . | . | . | . | . | . | . | . | .
Cc1nnc2n(-c3ccccc3)c(=O)c3c4c(sc3n12)COC(C(C)C)C4 (centres undefined) | i | i | -6.5 | i | i | . | . | . | . | . | .
COc1ccc(NC2CCCN(C(=O)c3cccc(N(C)C)c3)C2)cc1 (centres undefined) | i | i | -13.7 | i | i | . | . | . | . | . | . | KCNK9 inh conf=i;Kir2-1 spec=i;KCNK9 uninduced=i
Cc1cc(OCC(=O)Nc2ccncc2)c(C)cc1Br | -9.18* | i | -16.0 | i | 8* | 132.0* | 0.491 | 108.0%* | 43.5%* | 122.3* | i | KCNQ1 ephys val=i
Cc1c(C(=O)N2CCC[C@H]2CO)oc2c(F)cccc12 | i | i | -9.5 | i | i | . | . | . | . | . | .
COc1ccc(NC2CCCN(C(=O)CCc3cccc(Cl)c3)C2)cc1 (centres undefined) | i | i | -12.9 | i | i | . | . | . | . | . | . | KCNK9 inh conf=i;Kir2-1 spec=i;KCNK9 uninduced=i
O=C(Nc1cccc(C(=O)Nc2cccc(Br)c2)c1)c1ccccc1 | -11.9* | i | -6.3 | i | 13* | 115.5* | 0.501 | 110.7%* | 151.0%* | 118.0* | i | KCNQ1 ephys val=i
COc1ccc(C(=O)OCC(=O)Nc2c(C)n(C)n(-c3ccccc3)c2=O)cc1OC | i | . | . | . | . | . | . | . | . | . | .
Fc1ccc(C2c3cccn3CCN2C(=S)Nc2cccc(F)c2)cc1 (centres undefined) | -10.2* | -7.53* | -16.0 | i | 9* | 118.5* | 0.388 | 116.0%* | 182.5%* | 134.7* | 0.151* | KCNQ1 ephys val=+
Cc1ccc(S(=O)(=O)N2CCN(C(=O)Cn3c(=O)cnc4ccccc43)CC2)cc1 | i | . | . | . | . | . | . | . | . | . | .
CCc1nc2sc3c(c2c(=S)[nH]1)CC(C)(C)OC3 | i | i | -5.1 | i | i | . | . | . | . | . | .

Source: PubChem BioAssay (Johns Hopkins Ion Channel Center)
